Laboratory results reported in ChEMBL document CHEMBL2046302, “Fused tricyclic indoles as S1P₁ agonists with robust efficacy in animal models of autoimmune disease” (Bioorg Med Chem Lett, 2012).
Each block holds one compound with its values, some of them ahead of it. Activity calls are given as the source filed them. No cut-off for these calls is given here.

What was measured:
[1] = biological target: T1, Sphingosine 1-phosphate receptor 1 (Homo sapiens, UniProt P21453); assay: Agonist activity against human S1P1 assessed as accumulation of cAMP by HTRF assay; type: functional
T1 sequence (P21453 whole entry): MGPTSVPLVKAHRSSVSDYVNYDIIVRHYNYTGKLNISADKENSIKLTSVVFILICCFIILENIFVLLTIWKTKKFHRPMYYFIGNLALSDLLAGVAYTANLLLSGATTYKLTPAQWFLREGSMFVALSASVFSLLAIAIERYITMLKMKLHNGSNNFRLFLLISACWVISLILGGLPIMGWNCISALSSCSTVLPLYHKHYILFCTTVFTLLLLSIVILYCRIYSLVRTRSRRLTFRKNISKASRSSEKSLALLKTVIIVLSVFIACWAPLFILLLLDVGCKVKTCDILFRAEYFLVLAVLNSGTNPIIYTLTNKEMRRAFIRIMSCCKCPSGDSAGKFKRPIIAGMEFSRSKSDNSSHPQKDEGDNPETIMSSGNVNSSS
Procedure, shortened: (§1)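 Agonist EC50 was read from a cAMP HTRF assay run on human, rat and mouse S1P1. Response was scaled against S1P, and values are the mean of three or more replicates.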

[2] = biological target: Sphingosine 1-phosphate receptor 2 (Homo sapiens, UniProt O95136); assay: Agonist activity against human S1P2 by beta arrestin recruitment assay; type: functional
Sphingosine 1-phosphate receptor 2, sequence (O95136 whole entry): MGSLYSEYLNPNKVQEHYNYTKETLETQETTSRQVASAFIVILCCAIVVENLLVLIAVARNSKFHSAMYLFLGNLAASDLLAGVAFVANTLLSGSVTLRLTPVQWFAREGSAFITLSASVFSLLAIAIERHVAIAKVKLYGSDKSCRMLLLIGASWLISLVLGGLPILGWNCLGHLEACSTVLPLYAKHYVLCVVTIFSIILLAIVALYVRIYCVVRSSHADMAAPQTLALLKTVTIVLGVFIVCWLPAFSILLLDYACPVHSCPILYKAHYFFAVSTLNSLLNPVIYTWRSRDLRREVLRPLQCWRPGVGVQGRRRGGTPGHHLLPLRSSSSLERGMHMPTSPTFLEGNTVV
Procedure, shortened: (§2)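 Agonist EC50 at human S1P1 through S1P5 was measured by β-arrestin recruitment. Values are the mean of three or more replicates.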

[3] = biological target: Sphingosine 1-phosphate receptor 1 (Rattus norvegicus, UniProt P48303); assay: Agonist activity against rat S1P1 assessed as accumulation of cAMP by HTRF assay; type: functional; procedure, shortened: as §1
Sphingosine 1-phosphate receptor 1 (Rattus norvegicus, UniProt P48303), sequence (P48303 whole entry): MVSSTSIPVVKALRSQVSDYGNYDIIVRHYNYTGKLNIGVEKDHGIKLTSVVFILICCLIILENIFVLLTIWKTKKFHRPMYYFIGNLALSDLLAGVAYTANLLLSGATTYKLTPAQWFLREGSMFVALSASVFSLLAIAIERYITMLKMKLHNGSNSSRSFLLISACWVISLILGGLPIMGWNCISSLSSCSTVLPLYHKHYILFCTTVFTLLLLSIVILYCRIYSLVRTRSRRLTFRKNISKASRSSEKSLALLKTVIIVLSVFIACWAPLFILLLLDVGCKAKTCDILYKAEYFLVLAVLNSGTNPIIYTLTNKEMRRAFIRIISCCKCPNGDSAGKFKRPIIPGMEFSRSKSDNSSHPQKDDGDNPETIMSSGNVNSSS

[4] = biological target: Sphingosine 1-phosphate receptor 1 (Mus musculus, UniProt O08530); assay: Agonist activity against mouse S1P1 assessed as accumulation of cAMP by HTRF assay; type: functional; procedure, shortened: as §1
Sphingosine 1-phosphate receptor 1 (Mus musculus, UniProt O08530), sequence (O08530 whole entry): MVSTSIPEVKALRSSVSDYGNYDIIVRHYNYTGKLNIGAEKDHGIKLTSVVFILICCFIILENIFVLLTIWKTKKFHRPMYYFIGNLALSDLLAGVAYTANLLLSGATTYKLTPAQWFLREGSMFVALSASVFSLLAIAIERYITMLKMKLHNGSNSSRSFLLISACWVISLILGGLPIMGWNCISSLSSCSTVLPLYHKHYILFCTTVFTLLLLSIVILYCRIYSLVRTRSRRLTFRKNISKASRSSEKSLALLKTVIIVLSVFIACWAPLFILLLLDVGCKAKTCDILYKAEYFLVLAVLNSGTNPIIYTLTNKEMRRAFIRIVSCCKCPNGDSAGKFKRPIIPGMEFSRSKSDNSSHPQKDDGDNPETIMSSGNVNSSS

[5] = biological target: T1, Sphingosine 1-phosphate receptor 1; assay: Agonist activity against human S1P1 by beta arrestin recruitment assay; type: functional; procedure, shortened: as §2
[6] = biological target: Sphingosine 1-phosphate receptor 3 (Homo sapiens, UniProt Q99500); assay: Agonist activity against human S1P3 by beta arrestin recruitment assay; type: functional; procedure, shortened: as §2
Sphingosine 1-phosphate receptor 3, sequence (Q99500 whole entry): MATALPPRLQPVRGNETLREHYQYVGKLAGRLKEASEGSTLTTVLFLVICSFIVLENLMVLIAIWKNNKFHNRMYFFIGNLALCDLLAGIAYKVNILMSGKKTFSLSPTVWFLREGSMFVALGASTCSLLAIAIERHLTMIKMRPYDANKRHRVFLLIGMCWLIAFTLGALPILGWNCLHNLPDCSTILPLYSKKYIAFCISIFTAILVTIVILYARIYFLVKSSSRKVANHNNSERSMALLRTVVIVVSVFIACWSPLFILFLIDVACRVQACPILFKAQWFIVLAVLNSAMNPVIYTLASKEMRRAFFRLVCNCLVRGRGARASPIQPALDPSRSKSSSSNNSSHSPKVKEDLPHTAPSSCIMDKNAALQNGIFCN

[7] = biological target: T2, Sphingosine 1-phosphate receptor 4 (Homo sapiens, UniProt O95977); assay: Agonist activity against human S1P4 by beta arrestin recruitment assay; type: functional; procedure, shortened: as §2
T2 sequence (O95977 whole entry): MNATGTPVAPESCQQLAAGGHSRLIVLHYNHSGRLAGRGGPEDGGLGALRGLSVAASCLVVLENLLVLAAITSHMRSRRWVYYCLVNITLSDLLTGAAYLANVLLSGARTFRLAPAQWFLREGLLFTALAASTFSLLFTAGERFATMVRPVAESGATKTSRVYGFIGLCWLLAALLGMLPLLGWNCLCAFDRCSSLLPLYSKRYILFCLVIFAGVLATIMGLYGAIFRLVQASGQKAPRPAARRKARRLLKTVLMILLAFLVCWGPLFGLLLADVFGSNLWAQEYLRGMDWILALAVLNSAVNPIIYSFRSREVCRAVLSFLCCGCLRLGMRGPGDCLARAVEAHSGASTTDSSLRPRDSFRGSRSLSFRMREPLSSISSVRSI

[8] = biological target: Sphingosine 1-phosphate receptor 5 (Homo sapiens, UniProt Q9H228); assay: Agonist activity against human S1P5 by beta arrestin recruitment assay; type: functional; procedure, shortened: as §2
Sphingosine 1-phosphate receptor 5, sequence (Q9H228 whole entry): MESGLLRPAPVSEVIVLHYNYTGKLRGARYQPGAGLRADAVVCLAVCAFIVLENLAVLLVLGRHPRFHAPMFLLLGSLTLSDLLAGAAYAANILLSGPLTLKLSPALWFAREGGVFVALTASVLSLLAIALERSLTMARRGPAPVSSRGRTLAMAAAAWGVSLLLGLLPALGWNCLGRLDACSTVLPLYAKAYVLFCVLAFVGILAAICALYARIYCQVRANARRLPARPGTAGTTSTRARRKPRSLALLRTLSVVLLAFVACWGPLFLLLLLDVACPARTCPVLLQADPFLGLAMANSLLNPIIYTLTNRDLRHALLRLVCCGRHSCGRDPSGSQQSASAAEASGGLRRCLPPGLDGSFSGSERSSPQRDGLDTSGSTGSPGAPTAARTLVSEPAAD

[9] = Half life in rat liver microsome; type: ADME; conditions: liver microsomes
[10] = Half life in human liver microsome; type: ADME; conditions: liver microsomes
[11] = Clearance in Sprague-Dawley rat at 2 mg/kg, iv and 3 mg/kg, po; type: ADME, organism-based; conditions: in vivo
Procedure, shortened: (§3)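 Male Sprague–Dawley rats received 2.0 mg/kg IV in 100% PEG400 and 3.0 mg/kg PO in 0.5% methyl cellulose. Clearance, Vss, terminal half-life, Cmax, AUClast and oral bioavailability were derived from plasma levels.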

[12] = Cmax in Sprague-Dawley rat in Sprague-Dawley rat at 2 mg/kg, iv and 3 mg/kg, po; type: ADME, organism-based; conditions: in vivo; procedure, shortened: as §3
[13] = Volume of distribution at steady state in Sprague-Dawley rat at 2 mg/kg, iv and 3 mg/kg, po; type: ADME, organism-based; conditions: in vivo, read-out: Vdss; procedure, shortened: as §3
[14] = Terminal half life in Sprague-Dawley rat at 2 mg/kg, iv and 3 mg/kg, po; type: ADME, organism-based; conditions: in vivo, read-out: beta t1/2 (converted); procedure, shortened: as §3
[15] = AUClast in Sprague-Dawley rat in Sprague-Dawley rat at 2 mg/kg, iv and 3 mg/kg, po; type: ADME, organism-based; conditions: plasma; procedure, shortened: as §3
[16] = Oral bioavailability in Sprague-Dawley rat at 3 mg/kg; type: ADME, organism-based; conditions: in vivo; procedure, shortened: as §3
Cytochrome P450 3A4 = Cytochrome P450 3A4 (Homo sapiens, UniProt P08684); assay: Inhibition of CYP3A4; type: ADME
Cytochrome P450 3A4, sequence (P08684 whole entry): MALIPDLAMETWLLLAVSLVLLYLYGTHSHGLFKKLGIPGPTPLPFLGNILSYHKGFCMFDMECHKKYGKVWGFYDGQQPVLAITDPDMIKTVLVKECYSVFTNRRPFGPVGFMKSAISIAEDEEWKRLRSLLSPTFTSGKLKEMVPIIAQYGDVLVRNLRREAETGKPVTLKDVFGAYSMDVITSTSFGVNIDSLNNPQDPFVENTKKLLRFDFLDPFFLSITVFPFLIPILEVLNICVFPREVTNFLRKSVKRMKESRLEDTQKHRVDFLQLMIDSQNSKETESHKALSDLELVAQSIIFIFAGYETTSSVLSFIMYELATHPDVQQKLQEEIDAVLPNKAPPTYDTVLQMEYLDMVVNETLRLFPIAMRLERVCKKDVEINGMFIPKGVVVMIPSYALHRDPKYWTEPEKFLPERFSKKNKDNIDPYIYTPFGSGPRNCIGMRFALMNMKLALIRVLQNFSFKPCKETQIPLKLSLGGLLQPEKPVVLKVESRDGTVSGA

Cytochrome P450 2D6 = Cytochrome P450 2D6 (Homo sapiens, UniProt P10635); assay: Inhibition of CYP2D6; type: ADME
Cytochrome P450 2D6, sequence (P10635 whole entry): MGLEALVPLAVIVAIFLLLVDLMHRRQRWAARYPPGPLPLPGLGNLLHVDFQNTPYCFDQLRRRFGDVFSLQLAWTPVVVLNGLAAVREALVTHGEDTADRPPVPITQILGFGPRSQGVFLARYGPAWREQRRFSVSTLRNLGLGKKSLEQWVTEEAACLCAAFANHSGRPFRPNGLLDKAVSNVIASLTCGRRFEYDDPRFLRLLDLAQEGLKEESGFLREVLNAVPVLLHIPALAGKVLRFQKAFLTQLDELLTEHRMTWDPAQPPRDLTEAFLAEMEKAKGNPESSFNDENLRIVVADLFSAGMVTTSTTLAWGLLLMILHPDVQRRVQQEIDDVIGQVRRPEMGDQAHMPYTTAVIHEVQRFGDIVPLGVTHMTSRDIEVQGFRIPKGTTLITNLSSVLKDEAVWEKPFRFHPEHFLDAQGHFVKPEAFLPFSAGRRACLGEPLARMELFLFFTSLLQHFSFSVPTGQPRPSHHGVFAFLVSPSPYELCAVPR

Cytochrome P450 2C9 = Cytochrome P450 2C9 (Homo sapiens, UniProt P11712); assay: Inhibition of CYP2C9; type: ADME
Cytochrome P450 2C9, sequence (P11712 whole entry): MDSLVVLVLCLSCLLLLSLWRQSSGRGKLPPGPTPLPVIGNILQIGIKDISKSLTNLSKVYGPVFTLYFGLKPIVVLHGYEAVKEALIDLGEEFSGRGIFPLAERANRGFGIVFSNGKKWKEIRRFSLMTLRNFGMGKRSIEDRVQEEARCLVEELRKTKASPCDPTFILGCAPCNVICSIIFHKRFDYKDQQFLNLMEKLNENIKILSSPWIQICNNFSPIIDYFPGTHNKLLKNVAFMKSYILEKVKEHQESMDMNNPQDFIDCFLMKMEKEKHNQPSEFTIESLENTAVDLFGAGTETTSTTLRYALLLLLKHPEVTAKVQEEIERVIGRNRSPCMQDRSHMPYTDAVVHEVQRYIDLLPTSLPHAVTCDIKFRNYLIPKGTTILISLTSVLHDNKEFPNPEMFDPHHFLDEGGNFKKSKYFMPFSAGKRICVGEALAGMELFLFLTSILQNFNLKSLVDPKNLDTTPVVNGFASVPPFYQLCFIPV

Cytochrome P450 2C19 = Cytochrome P450 2C19 (Homo sapiens, UniProt P33261); assay: Inhibition of CYP2C19; type: ADME
Cytochrome P450 1A2 = biological target: T3, Cytochrome P450 1A2 (Homo sapiens, UniProt P05177); assay: Inhibition of CYP1A2; type: ADME
T3 sequence (P05177 whole entry): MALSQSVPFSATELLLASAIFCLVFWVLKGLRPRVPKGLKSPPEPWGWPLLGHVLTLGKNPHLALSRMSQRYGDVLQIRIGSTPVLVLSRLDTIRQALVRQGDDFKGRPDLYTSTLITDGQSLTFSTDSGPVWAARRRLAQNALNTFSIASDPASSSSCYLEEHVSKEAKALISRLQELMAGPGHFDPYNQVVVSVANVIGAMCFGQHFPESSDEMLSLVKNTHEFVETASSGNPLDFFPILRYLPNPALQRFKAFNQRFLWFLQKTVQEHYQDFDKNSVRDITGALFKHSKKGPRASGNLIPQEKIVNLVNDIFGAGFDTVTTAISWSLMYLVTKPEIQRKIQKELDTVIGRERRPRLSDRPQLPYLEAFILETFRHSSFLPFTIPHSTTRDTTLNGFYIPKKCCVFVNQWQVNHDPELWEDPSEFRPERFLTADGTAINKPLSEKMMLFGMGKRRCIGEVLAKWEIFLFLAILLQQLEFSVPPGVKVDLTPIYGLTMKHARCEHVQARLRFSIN

[17] = biological target: T4, Voltage-gated inwardly rectifying potassium channel KCNH2 (Homo sapiens, UniProt Q12809); assay: Inhibition of human ERG by astemizole assay
T4 sequence (Q12809 whole entry): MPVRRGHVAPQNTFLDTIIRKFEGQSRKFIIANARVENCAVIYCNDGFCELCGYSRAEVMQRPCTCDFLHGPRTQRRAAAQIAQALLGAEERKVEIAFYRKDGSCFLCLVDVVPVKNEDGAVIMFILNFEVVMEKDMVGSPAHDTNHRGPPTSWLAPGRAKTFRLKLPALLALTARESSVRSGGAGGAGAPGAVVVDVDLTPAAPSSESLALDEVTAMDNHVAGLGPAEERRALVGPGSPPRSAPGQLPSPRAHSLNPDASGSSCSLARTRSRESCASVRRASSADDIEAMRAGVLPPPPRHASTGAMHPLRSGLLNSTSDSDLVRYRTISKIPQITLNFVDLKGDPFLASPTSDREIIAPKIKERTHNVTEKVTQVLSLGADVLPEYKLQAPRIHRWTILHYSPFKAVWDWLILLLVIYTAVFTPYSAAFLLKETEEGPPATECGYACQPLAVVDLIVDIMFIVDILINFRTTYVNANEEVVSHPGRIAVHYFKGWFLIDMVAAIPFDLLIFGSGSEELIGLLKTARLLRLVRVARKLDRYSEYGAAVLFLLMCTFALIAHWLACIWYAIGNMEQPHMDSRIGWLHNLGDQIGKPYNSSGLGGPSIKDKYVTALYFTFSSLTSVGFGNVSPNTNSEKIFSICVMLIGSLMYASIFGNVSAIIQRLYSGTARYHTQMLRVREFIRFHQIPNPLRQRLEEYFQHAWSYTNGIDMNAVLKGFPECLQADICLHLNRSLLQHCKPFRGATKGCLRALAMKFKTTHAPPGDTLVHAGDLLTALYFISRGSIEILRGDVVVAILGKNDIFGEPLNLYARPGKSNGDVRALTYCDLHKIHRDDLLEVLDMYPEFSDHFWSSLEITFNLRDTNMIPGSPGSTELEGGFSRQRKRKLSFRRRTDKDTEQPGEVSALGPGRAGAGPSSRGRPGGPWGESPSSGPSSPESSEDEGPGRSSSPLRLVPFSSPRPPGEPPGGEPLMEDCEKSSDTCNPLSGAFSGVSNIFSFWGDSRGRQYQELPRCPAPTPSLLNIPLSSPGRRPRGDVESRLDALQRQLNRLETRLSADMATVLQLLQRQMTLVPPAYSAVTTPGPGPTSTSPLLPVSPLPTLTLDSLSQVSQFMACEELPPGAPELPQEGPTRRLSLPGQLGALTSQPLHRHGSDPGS

[18] = biological target: T4, Voltage-gated inwardly rectifying potassium channel KCNH2; assay: Inhibition of human ERG by patch clamp assay
Salmonella typhimurium [19] = assay: Mutagenic activity against Salmonella typhimurium assessed as frame shift mutation by ames test; type: toxicity, organism-based; conditions: salmonella enterica subsp. enterica serovar typhimurium
Procedure, shortened: (§4)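 Ames bacterial reverse mutation test on five strains, scored for frame-shift and base-pair substitution mutations.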

Salmonella typhimurium [20] = assay: Mutagenic activity against Salmonella typhimurium assessed as base pair mutation by ames test; type: toxicity, organism-based; conditions: salmonella enterica subsp. enterica serovar typhimurium; procedure, shortened: as §4
Rattus norvegicus [21] = assay: Toxicity in telemeterized Charles-River Sprague-Dawley rat assessed as reduction in heart rate at 3 mg/kg, po measured over 20 hrs; type: organism-based; set-up: dose 3 mg/kg, route oral; conditions: in vivo
Procedure, shortened: (§5)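 Telemeterized Charles River Sprague–Dawley rats received 3 or 30 mg/kg orally as a suspension in 0.5% methyl cellulose, with vehicle-treated and positive-control groups. Heart rate was recorded hourly over 20 h.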

Rattus norvegicus [22] = assay: Toxicity in telemeterized Charles-River Sprague-Dawley rat assessed as reduction in heart rate at 30 mg/kg, po measured over 20 hrs; type: organism-based; set-up: dose 30 mg/kg, route oral; conditions: in vivo; procedure, shortened: as §5
[23] = Half life in mouse liver microsome; type: ADME; conditions: liver microsomes
Mus musculus [24] = assay: Immunosuppressant activity in BALB/c mouse assessed as reduction in circulating lymphocyte at 6 mg/kg, po measured after 5 hrs; type: functional, organism-based; set-up: dose 6 mg/kg
Procedure, shortened: (§6)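 BALB/c mice were dosed orally as a suspension in 0.5% methyl cellulose, at 6 mg/kg or 1.0 mg/kg. Circulating lymphocytes were followed over time, with readings at 5 h and 24 h.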

Mus musculus [25] = assay: Immunosuppressant activity in BALB/c mouse assessed as reduction in circulating lymphocyte at 6 mg/kg, po measured up to 24 hrs; type: functional, organism-based; set-up: dose 6 mg/kg; procedure, shortened: as §6
Mus musculus [26] = assay: Immunosuppressant activity in BALB/c mouse assessed as reduction in circulating lymphocyte at 1 mg/kg, po measured at 5 hrs; type: functional, organism-based; set-up: dose 1 mg/kg; procedure, shortened: as §6
Mus musculus [27] = assay: Immunosuppressant activity in BALB/c mouse assessed as reduction in circulating lymphocyte at 1 mg/kg, po measured at 24 hrs; type: functional, organism-based; set-up: dose 1 mg/kg; procedure, shortened: as §6
Mus musculus [28] = assay: Immunosuppressant activity in autoimmune encephalomyelitis C57B1/6 mouse model assessed as reduction in disease score at 10 mg/kg, po qd administered on day 3 post challenge; type: functional, organism-based; set-up: dose 10 mg/kg
Procedure, shortened: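 Oral dosing once daily in 0.5% methylcellulose began on day 3. Signs of disease were monitored daily and graded on a 1–5 scale, from limp tail or hind-limb weakness (1) to death (5).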

Mus musculus [29] = assay: Reduction T-cell mediated beta-cell destruction in cyclophosphamide-induced non-obese type 1 diabetes mouse model assessed as normalization of blood glucose at 1 mg/kg, po qd for 25 days; type: functional, organism-based; set-up: dose 1 mg/kg
Procedure, shortened: (§7)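 NOD mice were given cyclophosphamide i.p. on days 0 and 14 to accelerate diabetes onset. Oral dosing once daily in 0.5% methyl cellulose ran from day 0 to day 25. Animals with non-fasting blood glucose >250 mg/dL were scored diabetic.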

Mus musculus [30] = assay: Reduction T-cell mediated beta-cell destruction in cyclophosphamide-induced non-obese type 1 diabetes mouse model assessed as normalization of blood glucose at 3 to 10 mg/kg, po qd for 25 days; type: functional, organism-based; procedure, shortened: as §7
Rattus norvegicus [31] = assay: Immunosuppressant activity in collagen-induced Lewis rat arthritis model assessed as reduction in joint inflammation at 1 to 10 mg/kg, po qd; type: functional, organism-based

Compound: N#Cc1cc(OC(F)(F)F)cc(-c2nc(-c3ccc4c(c3)cc3n4CCC3CC(=O)O)no2)c1 (single isomer, unassigned; enantiomer 2) [listing 1 of 2 here]
EC50 [1]: 0.08 nM
EC50 [2]: > 100000 nM
EC50 [3]: 0.1 nM
EC50 [4]: 0.52 nM
EC50 [5]: 4.8 nM
EC50 [6]: > 100000 nM
EC50 [7]: > 100000 nM
EC50 [8]: 21 nM
half-life [9]: > 1 h
half-life [10]: > 1 h
clearance [11]: 0.422 mL/min/kg
Cmax [12]: 13300 ng/mL
Vd [13]: 0.234 L/kg
half-life [14]: 4.68 h
AUC(0-t) [15]: 124000 ng·h/mL
bioavailability [16]: 100%
IC50 (Cytochrome P450 3A4): > 30000 nM
IC50 (Cytochrome P450 2D6): > 30000 nM
IC50 (Cytochrome P450 2C9): > 30000 nM
IC50 (Cytochrome P450 2C19): > 30000 nM
IC50 (Cytochrome P450 1A2): > 30000 nM
IC50 [17]: > 30000 nM
IC50 [18]: > 400000 nM
Activity (Salmonella typhimurium [19]): Non-toxic
Activity (Salmonella typhimurium [20]): Non-toxic
Activity (Rattus norvegicus [21]): Non-toxic
Activity (Rattus norvegicus [22]): Non-toxic

Compound: N#Cc1cc(OC(F)(F)F)cc(-c2nc(-c3ccc4c(c3)cc3n4CCC3CC(=O)O)no2)c1 (single isomer, unassigned; enantiomer 2) [listing 2 of 2 here]
Activity (Mus musculus [24]): Active
Activity (Mus musculus [25]): Active
Activity (Mus musculus [26]): Active
Activity (Mus musculus [27]): inactive
Activity (Mus musculus [28]): Active
Activity (Mus musculus [29]): Active
Activity (Mus musculus [30]): Active
Activity (Rattus norvegicus [31]): Active

Compound: N#Cc1cc(OC(F)(F)F)cc(-c2nc(-c3ccc4c(c3)cc3n4CCC3CC(=O)O)no2)c1 (stereo in doubt; 23a)
EC50 [1]: 0.76 nM
EC50 [2]: > 100000 nM
EC50 [3]: 3.4 nM
EC50 [4]: 5.5 nM
EC50 [5]: 123 nM
EC50 [6]: > 100000 nM
EC50 [7]: > 100000 nM
EC50 [8]: 289 nM

Compound: N#Cc1cc(-c2nc(-c3ccc4[nH]c5c(c4c3)CCC5CC(=O)O)no2)ccc1OC(F)(F)F (racemic)
EC50 [1]: 3.2 nM

Results, then the compound that gave them:

EC50 [1]: 0.75 nM
EC50 [2]: > 100000 nM
EC50 [3]: 1.8 nM
EC50 [4]: 2.6 nM
EC50 [5]: 36 nM
EC50 [6]: > 100000 nM
half-life [23]: > 1 h
EC50 [7]: 462 nM
EC50 [8]: 15 nM
half-life [9]: > 1 h
half-life [10]: > 1 h
clearance [11]: 1.39 mL/min/kg
Cmax [12]: 1400 ng/mL
Vd [13]: 0.734 L/kg
half-life [14]: 5.46 h
AUC(0-t) [15]: 11000 ng·h/mL
bioavailability [16]: 32.5%
Compound: N#Cc1cc(OC(F)(F)F)cc(-c2nc(-c3ccc4[nH]c5c(c4c3)CCC5CC(=O)O)no2)c1 (single isomer, unassigned)

EC50 [1]: 0.59 nM
Compound: N#Cc1cc(-c2nc(-c3ccc4c(c3)cc3n4CCC3CC(=O)O)no2)ccc1OC(F)(F)F (racemic)

EC50 [1]: 4.6 nM
Compound: COc1ccc(-c2nc(-c3ccc4[nH]c5c(c4c3)CCC5CC(=O)O)no2)cc1C#N (racemic)

EC50 [1]: 1.1 nM
Compound: N#Cc1cc(OC(F)(F)F)cc(-c2nc(-c3ccc4[nH]c5c(c4c3)CCC5CC(=O)O)no2)c1 (racemic)

EC50 [1]: 2.1 nM
Compound: O=C(O)CC1CCn2c1cc1cc(-c3noc(-c4cc(C(F)(F)F)cc(C(F)(F)F)c4)n3)ccc12 (racemic)
